Measurements taken from ChEMBL document CHEMBL4814011, “Discovery of a novel class of inhaled dual pharmacology muscarinic antagonist and β2 agonist (MABA) for the treatment of chronic obstructive pulmonary disease (COPD)” (Bioorg Med Chem Lett, 2021).
Activity calls are given as the source filed them. The calls are words filed in the database; no cut-off is given here.

Key:
[1] = biological target: Muscarinic acetylcholine receptor M3 (Homo sapiens, UniProt P20309); test: Displacement of [3H]-N-methylscopolamine from human muscarinic M3 receptor
Cavia porcellus [2] = species: Cavia porcellus; test: (§1) Antagonist activity at muscarinic M3 receptor in guinea pig trachea assessed as inhibition of carbachol-induced contraction; type: tissue-based
Procedure, shortened: (§2)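 Isolated guinea pig tracheal tissue was contracted with the muscarinic agonist carbachol, and inhibition of contraction was scored. A parallel histamine (H1) challenge, opposed only by the β2 component, was used to estimate the β2 share.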

[3] = biological target: Beta-2 adrenergic receptor (Homo sapiens, UniProt P07550); test: Displacement of 125I-cyanopindolol from human adrenergic beta2 receptor
Procedure, shortened: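 Radioligand binding on cloned human β2 adrenoceptor, with displacement of 125I-cyanopindolol.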

[4] = as §1; type: tissue-based, Cavia porcellus; procedure, shortened: as §2
Cavia porcellus [5] = species: Cavia porcellus; test: Activity at muscarinic M3 and adrenergic beta2 in guinea pig trachea assessed as time taken for compound action by MABA assay; type: tissue-based
[6] = Protein binding in rat plasma; type: ADME, cell-free; settings: for fraction unbound: read-out: PPB (converted)
[7] = biological target: beta-2 adrenergic receptor (guinea pig); test: Agonist activity at beta-2 adrenergic receptor in guinea pig trachea assessed as inhibition of histamine-induced contraction
[8] = Protein binding in human plasma; type: ADME, cell-free; settings: for fraction unbound: read-out: PPB (converted)
[9] = In vivo agonist activity at adrenergic beta2 receptor in guinea pig assessed as reduction in acetylcholine/histamine-induced bronchoconstriction at 1 mg/kg, IT(Intratracheal) measured after 24 hrs by Konzett-Roessler methodology relative to control; type: functional; settings: Cavia porcellus, inhaled or nasal
[10] = Protein binding in guinea pig plasma; type: ADME, cell-free, Cavia porcellus
[11] = In vivo agonist activity at adrenergic beta2 receptor in guinea pig assessed as reduction in acetylcholine/histamine-induced bronchoconstriction at 3 mg/kg, IT(Intratracheal) measured after 24 hrs by Konzett-Roessler methodology relative to control; type: functional; settings: Cavia porcellus, inhaled or nasal
[12] = In vivo agonist activity at adrenergic beta2 receptor in guinea pig assessed as reduction in acetylcholine/histamine-induced bronchoconstriction at 3 mg/kg, IT(Intratracheal) measured after 1 hr by Konzett-Roessler methodology relative to control; type: functional; settings: Cavia porcellus, inhaled or nasal
[13] = In vivo agonist activity at adrenergic beta2 receptor in guinea pig assessed as reduction in acetylcholine/histamine-induced bronchoconstriction at 1 mg/kg, IT(Intratracheal) measured after 1 hr by Konzett-Roessler methodology relative to control; type: functional; settings: Cavia porcellus, inhaled or nasal

Sequence of Beta-2 adrenergic receptor (P07550 whole entry): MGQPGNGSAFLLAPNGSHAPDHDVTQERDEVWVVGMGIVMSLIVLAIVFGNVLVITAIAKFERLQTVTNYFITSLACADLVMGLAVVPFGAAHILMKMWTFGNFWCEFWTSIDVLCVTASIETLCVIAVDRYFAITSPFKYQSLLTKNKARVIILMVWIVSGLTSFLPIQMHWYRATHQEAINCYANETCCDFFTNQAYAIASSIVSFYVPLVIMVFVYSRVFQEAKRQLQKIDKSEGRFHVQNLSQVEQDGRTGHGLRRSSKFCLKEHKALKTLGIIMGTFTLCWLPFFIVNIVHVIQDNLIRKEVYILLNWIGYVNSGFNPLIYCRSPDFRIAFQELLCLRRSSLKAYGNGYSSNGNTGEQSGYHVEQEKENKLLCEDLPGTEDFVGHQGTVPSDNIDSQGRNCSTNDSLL
Sequence of Muscarinic acetylcholine receptor M3 (P20309 whole entry): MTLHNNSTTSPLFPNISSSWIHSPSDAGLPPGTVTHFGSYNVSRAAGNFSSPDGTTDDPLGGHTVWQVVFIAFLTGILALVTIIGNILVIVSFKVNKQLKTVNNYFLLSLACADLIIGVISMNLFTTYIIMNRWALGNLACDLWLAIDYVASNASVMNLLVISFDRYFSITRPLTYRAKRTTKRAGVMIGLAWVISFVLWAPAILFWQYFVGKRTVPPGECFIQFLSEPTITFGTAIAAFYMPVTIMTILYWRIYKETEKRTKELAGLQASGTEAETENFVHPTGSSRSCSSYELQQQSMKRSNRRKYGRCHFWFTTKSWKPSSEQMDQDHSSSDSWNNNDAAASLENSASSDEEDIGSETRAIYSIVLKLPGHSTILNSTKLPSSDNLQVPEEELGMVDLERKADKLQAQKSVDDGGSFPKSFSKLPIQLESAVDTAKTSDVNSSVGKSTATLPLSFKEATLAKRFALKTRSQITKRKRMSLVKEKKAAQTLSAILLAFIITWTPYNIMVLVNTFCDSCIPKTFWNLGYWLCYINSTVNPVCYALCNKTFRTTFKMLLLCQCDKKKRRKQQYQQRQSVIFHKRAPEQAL

Compound | Ki [1] | Ki [3] | pIC50 [4] | TIME (Cavia porcellus [5]) | pIC50 [7] | TIME (Cavia porcellus [5]; filed as modulator) | also measured
O=C(N[C@H](c1ccccc1)c1cccc(OCCCCCCNC[C@H](O)c2ccc(O)c3[nH]c(=O)ccc23)c1)O[C@H]1CN2CCC1CC2 | 3.98 nM | 0.0398 nM | – | – | – | – | pIC50 (Cavia porcellus [2]): inactive
O=C(N[C@@H](c1ccccc1)c1ccc(-c2cccc(OCc3ccc(C(=O)NCCCNC[C@H](O)c4ccc(O)c5[nH]c(=O)ccc45)cc3)c2)cc1)O[C@H]1CN2CCC1CC2 | 0.1 nM | 0.0126 nM | 9.7 | > 4.5 h | 9.8 | – | fraction unbound [6]: 0.05; fraction unbound [8]: 0.05
O=C(NC(c1ccccc1)c1ccccc1)O[C@H]1CN2CCC1CC2 | 1.26 nM | – | – | – | – | – | –
O=C(NC(c1ccccc1)c1ccc(OCCCCCCCCCNC[C@H](O)c2ccc(O)c3[nH]c(=O)ccc23)cc1)O[C@H]1CN2CCC1CC2 (stereo partly specified) | 10 nM | 0.251 nM | 8.3 | > 4.5 h | 7.3 | – | –
O=C(NC(c1ccccc1)c1cccc(OCCCCCNC[C@H](O)c2ccc(O)c3[nH]c(=O)ccc23)c1)O[C@H]1CN2CCC1CC2 (stereo partly specified) | 0.398 nM | 0.0251 nM | 8.5 | – | 9 | < 0.75 h | –
O=C(NC(c1ccccc1)c1cccc(OCCCCCCNC[C@H](O)c2ccc(O)c3[nH]c(=O)ccc23)c1)O[C@H]1CN2CCC1CC2 (stereo partly specified) | 0.316 nM | 0.0158 nM | 9.9 | – | 9.8 | < 2.25 h | –
O=C(N[C@@H](c1ccccc1)c1cccc(OCc2ccc(CCNC[C@H](O)c3ccc(O)c4[nH]c(=O)ccc34)cc2)c1)O[C@H]1CN2CCC1CC2 | – | – | 9.3 | > 4.5 h | 9.1 | – | inhibition in vivo at 1 mg/kg [9]: 42%; PPB [10]: 99%; inhibition in vivo at 3 mg/kg [11]: 35%; PPB [6]: 98%; inhibition in vivo at 3 mg/kg [12]: 67%; inhibition in vivo at 1 mg/kg [13]: 20%; PPB [8]: 98%
O=C(NC(c1ccccc1)c1cccc(OCCCCCCCNC[C@H](O)c2ccc(O)c3[nH]c(=O)ccc23)c1)O[C@H]1CN2CCC1CC2 (stereo partly specified) | 0.398 nM | 0.1 nM | 9.3 | – | 8.1 | < 1.5 h | –
CCN(CCCNC[C@H](O)c1ccc(O)c2[nH]c(=O)ccc12)C(=O)c1ccc(COc2cccc(-c3ccc([C@@H](NC(=O)O[C@H]4CN5CCC4CC5)c4ccccc4)cc3)c2)cc1 | 0.251 nM | 0.0501 nM | 9.5 | > 3.75 h | 9.5 | – | fraction unbound [6]: 0.06; fraction unbound [8]: 0.04
O=C(N[C@@H](c1ccccc1)c1ccc(-c2cccc(OCc3ccc(C(=O)N(CCCNC[C@H](O)c4ccc(O)c5[nH]c(=O)ccc45)Cc4ccccc4)cc3)c2)cc1)O[C@H]1CN2CCC1CC2 | 0.126 nM | 0.1 nM | 8.7 | > 3 h | 9 | – | inhibition in vivo at 3 mg/kg [11]: 20%; fraction unbound [6]: 0.03; inhibition in vivo at 3 mg/kg [12]: 63%; inhibition in vivo at 1 mg/kg [13]: 27%; fraction unbound [8]: < 0.01
O=C(NC(c1ccccc1)c1cccc(OCCCCCCCCNC[C@H](O)c2ccc(O)c3[nH]c(=O)ccc23)c1)O[C@H]1CN2CCC1CC2 (stereo partly specified) | 0.158 nM | 0.2 nM | 8.7 | – | 7.8 | < 1.5 h | –
O=C(N[C@@H](c1ccccc1)c1cccc(OCCCCCCNC[C@H](O)c2ccc(O)c3[nH]c(=O)ccc23)c1)O[C@H]1CN2CCC1CC2 | 0.126 nM | 0.501 nM | – | – | – | – | pIC50 (Cavia porcellus [2]): inactive
O=C(NC(c1ccccc1)c1cccc(OCCCCCCCCCNC[C@H](O)c2ccc(O)c3[nH]c(=O)ccc23)c1)O[C@H]1CN2CCC1CC2 (stereo partly specified) | 0.251 nM | 0.2 nM | 7.5 | > 4.5 h | 7.3 | – | –
